Measured values reported in ChEMBL document CHEMBL3779898, “3,3'-OH curcumin causes apoptosis in HepG2 cells through ROS-mediated pathway” (Eur J Med Chem, 2016).
Active and inactive are the calls of the source. The calls are words filed in the database; no cut-off is given here.

Experiments:
[1] = test system: HepG2; assay: Induction of intracellular ROS production in human HepG2 cells at 50 uM after 3 to 6 hrs by DCFH-DA staining based flow cytometry in presence of 5mM glutathione; assay type: functional, cell-based
Outline: (§1)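 HepG2 pretreated 1 h with 5 mM GSH or 5 mM NAC, then exposed to 50 μM compound for the indicated time; loaded with 3 μM DCFH-DA for 30 min at 37 °C in the dark, washed with PBS, DCF fluorescence read by flow cytometry (ex 488, em 530 nm).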

[2] = test system: HepG2; assay: Induction of mitochondrial membrane potential loss in human HepG2 cells at 50 uM after 18 hrs by rhodamine 123 staining based flow cytometry in presence of 5mM glutathione; assay type: functional, cell-based
Outline: (§2)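 HepG2 pretreated 1 h with 5 mM GSH or 5 mM NAC, then exposed to 50 μM compound for the indicated time; Rhodamine 123 fluorescence measured by flow cytometry; triplicate.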

[3] = test system: HepG2; assay: Induction of lipid peroxidation in human HepG2 cells assessed as increase in malondialdehyde formation after 18 hrs; assay type: functional, cell-based
Outline: (§3)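 HepG2 (5×10^5/well) grown 24 h, treated 18 h at 6.25, 25, 37.5 or 50 μM, lysed in ice-cold water by freeze–thaw. Lysate heated 1 h at 95 °C with 0.4% thiobarbituric acid, 0.5% SDS, 9.4% acetic acid (pH 3.5), centrifuged, A532 read. MDA quantified against a tetramethoxypropane standard curve, expressed as pmol/mg protein; triplicate.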

[4] = test system: HepG2; assay: Induction of apoptosis in human HepG2 cells assessed as late apoptotic cells at 50 uM after 24 hrs by Annexin V-FITC/propidium iodide staining based flow cytometry (reference value: 5.4%); assay type: functional
Outline: (§4)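 HepG2 plated at 5×10^5/well, grown 24 h, then treated 24 h; where indicated, 1 h pretreatment with 5 mM GSH or NAC. Cells stained with Annexin V-FITC/PI; 10,000 cells per sample analysed by flow cytometry into early apoptotic, late apoptotic and necrotic quadrants; triplicate.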

[5] = test system: HepG2; assay: Induction of apoptosis in human HepG2 cells assessed as early apoptotic cells at 25 uM after 24 hrs by Annexin V-FITC/propidium iodide staining based flow cytometry (reference value: 2.8%); assay type: functional; outline: as §4
[6] = test system: HepG2; assay: Induction of apoptosis in human HepG2 cells assessed as late apoptotic cells at 50 uM after 24 hrs pretreated with 5 mM glutathione for 1 hr by Annexin V-FITC/propidium iodide staining based flow cytometry (reference value: 5.4%); assay type: functional; outline: as §4
[7] = test system: HepG2; assay: Induction of lipid peroxidation in human HepG2 cells assessed as increase in malondialdehyde formation at 50 uM after 18 hrs relative to control; assay type: functional; outline: as §3
[8] = test system: HepG2; assay: Induction of apoptosis in human HepG2 cells assessed as necrotic cells at 12.5 uM after 24 hrs by Annexin V-FITC/propidium iodide staining based flow cytometry (reference value: 1.6%); assay type: functional; outline: as §4
[9] = test system: HepG2; assay: Induction of apoptosis in human HepG2 cells assessed as necrotic cells at 50 uM after 24 hrs pretreated with 5 mM glutathione for 1 hr by Annexin V-FITC/propidium iodide staining based flow cytometry (reference value: 1.6%); assay type: functional; outline: as §4
[10] = test system: HepG2; assay: Induction of apoptosis in human HepG2 cells assessed as early apoptotic cells at 12.5 uM after 24 hrs by Annexin V-FITC/propidium iodide staining based flow cytometry (reference value: 2.8%); assay type: functional; outline: as §4
[11] = test system: HepG2; assay: Induction of intracellular ROS production in human HepG2 cells at 50 uM after 6 hrs by DCFH-DA staining based flow cytometry relative to control; assay type: functional
Outline: (§5)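 Cells treated with 50 μM compound for 6 h, with or without 1 h catalase pretreatment; stained with 3 μM DCFH-DA for 30 min at 37 °C in the dark, washed, DCF fluorescence read by flow cytometry (488/530 nm); triplicate.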

[12] = test system: Serum; assay: Stability in RPMI-1640 medium containing 10% fetal calf serum at 25 uM incubated for 20 to 120 mins at 25 degC; assay type: ADME, Bos taurus; settings: cattle
[13] = test system: HepG2; assay: Induction of apoptosis in human HepG2 cells after 24 hrs by Annexin V-FITC/propidium iodide staining based flow cytometry; assay type: functional, cell-based; outline: as §4
[14] = test system: HepG2; assay: Induction of mitochondrial membrane potential loss in human HepG2 cells at 50 uM after 18 hrs by rhodamine 123 staining based flow cytometry in presence of 5mM N-acetylcysteine; assay type: functional, cell-based; outline: as §2
[15] = test system: HepG2; assay: Induction of intracellular ROS production in human HepG2 cells at 50 uM after 6 hrs by DCFH-DA staining based flow cytometry in presence of catalase; assay type: functional, cell-based; outline: as §5
[16] = test system: HepG2; assay: Induction of apoptosis in human HepG2 cells assessed as necrotic cells at 37.5 uM after 24 hrs by Annexin V-FITC/propidium iodide staining based flow cytometry (reference value: 1.6%); assay type: functional; outline: as §4
[17] = test system: HepG2; assay: Cellular uptake in human HepG2 cells at 50 uM after 1 hr; assay type: ADME, cell-based; settings: hepg2, 1 h
Outline: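 HepG2 cells exposed to 50 μM for varying incubation periods; cells lysed, lysate extracted with methanol, and uptake estimated by absorbance of the extract.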

[18] = test system: HepG2; assay: Induction of apoptosis in human HepG2 cells assessed as early apoptotic cells at 37.5 uM after 24 hrs by Annexin V-FITC/propidium iodide staining based flow cytometry (reference value: 2.8%); assay type: functional; outline: as §4
[19] = test system: HepG2; assay: Cytotoxicity against human HepG2 cells assessed as reduction in cell viability at 50 uM after 48 hrs by MTT assay in presence of 5mM N-acetylcysteine; assay type: functional, cell-based
Outline: (§6)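 HepG2 cells pretreated 1 h with 5 mM NAC or 5 mM GSH, then exposed to 50 μM test compound; viability measured by MTT (0.5 mg/mL, 4 h, DMSO solubilisation, 570 nm).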

[20] = test system: HepG2; assay: Induction of apoptosis in human HepG2 cells assessed as necrotic cells at 50 uM after 24 hrs pretreated with 5 mM N-acetylcysteine for 1 hr by Annexin V-FITC/propidium iodide staining based flow cytometry (reference value: 1.6%); assay type: functional; outline: as §4
[21] = test system: HepG2; assay: Induction of intracellular ROS production in human HepG2 cells assessed as decrease in GSH/GSSG ratio at 50 uM incubated for 6 hrs by glutathione reductase-DTNB recycling assay relative to control; assay type: functional
Outline: (§7)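 HepG2 (5×10^5/well) grown 24 h, treated 6 h, then lysed in ice-cold 10 mM HCl by three freeze–thaw cycles; part of lysate used for protein. Proteins precipitated with 6.5% 5-sulfosalicylic acid; supernatant assayed for total GSH and GSSG by glutathione reductase–DTNB recycling; triplicate.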

[22] = test system: HepG2; assay: Induction of apoptosis in human HepG2 cells assessed as late apoptotic cells at 37.5 uM after 24 hrs by Annexin V-FITC/propidium iodide staining based flow cytometry (reference value: 5.4%); assay type: functional; outline: as §4
[23] = test system: HepG2; assay: Induction of apoptosis in human HepG2 cells assessed as late apoptotic cells at 12.5 uM after 24 hrs by Annexin V-FITC/propidium iodide staining based flow cytometry (reference value: 5.4%); assay type: functional; outline: as §4
[24] = test system: HepG2; assay: Induction of apoptosis in human HepG2 cells assessed as necrotic cells at 25 uM after 24 hrs by Annexin V-FITC/propidium iodide staining based flow cytometry (reference value: 1.6%); assay type: functional; outline: as §4
[25] = test system: HepG2; assay: Cytotoxicity against human HepG2 cells assessed as reduction in cell viability at 50 uM after 48 hrs by MTT assay in presence of 5mM glutathione; assay type: functional, cell-based; outline: as §6
[26] = test system: HepG2; assay: Induction of apoptosis in human HepG2 cells assessed as late apoptotic cells at 50 uM after 24 hrs pretreated with 5 mM N-acetylcysteine for 1 hr by Annexin V-FITC/propidium iodide staining based flow cytometry (reference value: 5.4%); assay type: functional; outline: as §4
[27] = test system: HepG2; assay: Induction of intracellular ROS production in human HepG2 cells assessed as decrease in GSH/GSSG ratio incubated for 6 hrs by glutathione reductase-DTNB recycling assay; assay type: functional, cell-based; outline: as §7
[28] = test system: HepG2; assay: Induction of intracellular ROS production in human HepG2 cells at 50 uM after 3 to 6 hrs by DCFH-DA staining based flow cytometry in presence of 5mM N-acetylcysteine; assay type: functional, cell-based; outline: as §1
[29] = test system: HepG2; assay: Cytotoxicity against human HepG2 cells assessed as reduction in cell viability after 48 hrs by MTT assay; assay type: functional, cell-based; settings: HepG2, 48 h
Outline: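 HepG2 seeded at 3×10^3/well, grown 24 h, then exposed to compounds for 48 h. MTT (0.5 mg/mL) added for 4 h, formazan dissolved in DMSO, absorbance read at 570 nm. IC50 = concentration giving 50% loss of viability; mean ± SD of three determinations.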

[30] = test system: HepG2; assay: Induction of apoptosis in human HepG2 cells assessed as necrotic cells at 50 uM after 24 hrs by Annexin V-FITC/propidium iodide staining based flow cytometry (reference value: 1.6%); assay type: functional; outline: as §4
[31] = test system: HepG2; assay: Induction of apoptosis in human HepG2 cells assessed as early apoptotic cells at 50 uM after 24 hrs pretreated with 5 mM N-acetylcysteine for 1 hr by Annexin V-FITC/propidium iodide staining based flow cytometry (reference value: 2.8%); assay type: functional; outline: as §4
[32] = test system: HepG2; assay: Induction of apoptosis in human HepG2 cells assessed as late apoptotic cells at 25 uM after 24 hrs by Annexin V-FITC/propidium iodide staining based flow cytometry (reference value: 5.4%); assay type: functional; outline: as §4
[33] = test system: HepG2; assay: Induction of apoptosis in human HepG2 cells assessed as early apoptotic cells at 50 uM after 24 hrs pretreated with 5 mM glutathione for 1 hr by Annexin V-FITC/propidium iodide staining based flow cytometry (reference value: 2.8%); assay type: functional; outline: as §4
[34] = test system: HepG2; assay: Potency index, ratio of curcumin IC50 to compound IC50 for human HepG2 cells; assay type: functional
Outline: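 Derived from MTT IC50 values in HepG2 after 48 h treatment, means of three determinations.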

[35] = test system: HepG2; assay: Induction of superoxide radical generation production in human HepG2 cells at 50 uM incubated for 6 hrs by DHE staining based flow cytometry; assay type: functional, cell-based
Outline: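 Cells incubated 6 h with 50 μM compound, stained with 3 μM DHE for 30 min at 37 °C in the dark, and analysed by flow cytometry; triplicate.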

[36] = test system: HepG2; assay: Induction of apoptosis in human HepG2 cells assessed as early apoptotic cells at 50 uM after 24 hrs by Annexin V-FITC/propidium iodide staining based flow cytometry (reference value: 2.8%); assay type: functional; outline: as §4
[37] = test system: HepG2; assay: Induction of apoptosis in human HepG2 cells assessed as early apoptotic cells at 5 mM after 24 hrs by Annexin V-FITC/propidium iodide staining based flow cytometry (reference value: 2.8%); assay type: functional; outline: as §4
[38] = test system: HepG2; assay: Induction of apoptosis in human HepG2 cells assessed as necrotic cells at 5 mM after 24 hrs by Annexin V-FITC/propidium iodide staining based flow cytometry (reference value: 1.6%); assay type: functional; outline: as §4
[39] = test system: HepG2; assay: Induction of apoptosis in human HepG2 cells assessed as late apoptotic cells at 5 mM after 24 hrs by Annexin V-FITC/propidium iodide staining based flow cytometry (reference value: 5.4%); assay type: functional; outline: as §4

O=C(/C=C/c1cccc(O)c1)CC(=O)/C=C/c1cccc(O)c1 was tested, and the Activity [1] was “inactive”, the Activity [2] was “inactive” and the Activity [3] was “Dose-dependent effect”. The Activity [4] was 80.2%, the Activity [5] was 7% and the Activity [6] was 6.3%. For the same compound, the “fold change (FC)” value [7] was 1, the Activity [8] was 2.8% and the Activity [9] was 2%. For the same compound, the Activity [10] was 2.8%, the “fold change (FC)” value [11] was 5 and the Stability [12] was “Stable”. For the same compound, the Activity [13] was “Dose-dependent effect”, the Activity [14] was “inactive” and the Activity [15] was “inactive”. The Activity [16] was 45%, the Drug uptake [17] was “Active” and the Activity [18] was 19.1%. For the same compound, the Activity [19] was “inactive”, the Activity [20] was 2.2% and the “fold change (FC)” value [21] was 2. For the same compound, the Activity [22] was 28.5%, the Activity [23] was 5.7% and the Activity [24] was 7%. The Activity [25] was “inactive”, the Activity [26] was 6.8% and the Activity [27] was “Dose-dependent effect”. The Activity [28] was “inactive”, the IC50 [29] was 15.1 µM and the Activity [30] was 7.6%. It also gave an Activity [31] of 2.8%, an Activity [32] of 12.4% and an Activity [33] of 3%. The “Ratio IC50” value [34] was 3.5, the Activity [35] was “inactive” and the Activity [36] was 1.4%.
Work on CC(=O)N[C@@H](CS)C(=O)O [ACETYLCYSTEINE] yielded an Activity [37] of 2.6%, an Activity [38] of 1.9% and an Activity [39] of 6.6%.
O=C(/C=C/c1ccccc1)CC(=O)/C=C/c1ccccc1 was tested, and the IC50 [29] was > 200 µM.
Work on COc1cccc(/C=C/C(=O)CC(=O)/C=C/c2cccc(OC)c2)c1 yielded an IC50 [29] of 83.4 µM.
With O=C(/C=C/c1ccc(C(F)(F)F)cc1)CC(=O)/C=C/c1ccc(C(F)(F)F)cc1 the IC50 [29] was > 200 µM.
Work on O=C(/C=C/c1ccc(O)cc1)CC(=O)/C=C/c1ccc(O)cc1 [BISDEMETHOXYCURCUMIN] yielded an IC50 [29] of 75.5 µM.
COc1cc(/C=C/C(=O)CC(=O)/C=C/c2ccc(O)c(OC)c2)ccc1O [CURCUMIN] was tested, and the IC50 [29] was 52.3 µM.
